Here are results for 20 compounds from ChEMBL document CHEMBL1151787, “Salicylanilides: selective inhibitors of interleukin-12p40 production” (Bioorg Med Chem, 2008).

Data set [1] is described as follows: Cytotoxicity against CD40L, IFN-gamma and IL18 mixture-stimulated mouse DC-B cells at <100 nM after 18 hrs by CellTiter-Glo assay. In kind it is cell-based. Put shortly: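 Murine dendritic cell line DC-B treated with test compound, then stimulated as in the cytokine assay (mouse CD40L, IL-18, IFN-gamma) and incubated 18 h. CellTiter-Glo reagent added in volume equal to the culture. Plates shaken 2 min to lyse cells, then left 10 min without shaking. Luminescence read on a microplate reader.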

A short description of data set [2]: Inhibition of CD40L, IFN-gamma and IL18 mixture-induced IL12p40 production in mouse DC-B cells after 18 to 24 hrs by fluorescence immunoassay. In kind it is functional, cell-based. The essentials:
(§1)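 DC-B cells grown in GM-CSF (20 ng/mL) medium and passaged every 48 h. Cells were mixed with compound in low-serum assay medium (0.4% DMSO) and stimulated with murine CD40L 2 ng/mL, IL-18 40 ng/mL and IFN-gamma 20 ng/mL (final). Incubation was 18–24 h at 37 °C, 5% CO2. Supernatant IL-12p40 or IL-6 was measured by europium sandwich immunoassay (biotinylated detection antibody, Eu-streptavidin, 615 nm). Ten concentrations were tested, in triplicate, and results were expressed as percent of control versus concentration.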

Data set [3] in a line: Inhibition of CD40L, IFN-gamma and IL18 mixture-induced IL6 production in mouse DC-B cells after 18 to 24 hrs by fluorescence immunoassay. The data set is classed as functional, cell-based. The essentials:
as §1

For data set [4], the species on record is Mus musculus. In words: Inhibition of CD40L, IFN-gamma and IL18 mixture-induced IL12p40 production in mouse DC-B cells at 10 uM after 18 to 24 hrs by fluorescence immunoassay. In kind it is functional, cell-based.

Activity calls are given as the source filed them. The calls are words filed in the database; no cut-off is given here. A value given as a limit tells only on which side of the number the result lay.

`O=C(Nc1ccc(Cl)c(Cl)c1)c1cc(Cl)ccc1O`: the Activity result in data set [1] is reported as “Non-toxic”. Further, the half-maximal inhibitory concentration (IC50) in data set [2] and in data set [3] was 130 nM in each case.

With `O=C(O)CN(C(=O)c1ccccc1O)c1cc(Cl)cc(Cl)c1`, the Activity result in data set [1] is “Non-toxic”. The IC50 in data set [2] and in data set [3] was above 10000 nM each time.

With `O=C(Nc1cccc(Cl)c1)c1ccccc1O`, the Activity result in data set [1] is given as “Non-toxic”. Further, the IC50 is 5100 nM in data set [2] and above 10000 nM in data set [3].

Turning to `O=C(Nc1cc(Cl)c(Cl)cc1Cl)c1ccccc1O`, in data set [1], the Activity result is on record as “Non-toxic”. For the same compound, the IC50 was 45 nM in data set [2] and above 10000 nM in data set [3].

With `O=C1c2cccc(O)c2C(=O)N1c1cc(Cl)cc(Cl)c1`, in data set [1], the Activity result is “Non-toxic”. Further, the IC50 in data set [2] and in data set [3] was above 10000 nM in each case.

For `O=C(Nc1cc(Cl)cc(Cl)c1)c1cc([N+](=O)[O-])ccc1O`, the Activity entry in data set [1] is listed as “Non-toxic”. For the same compound, the IC50 in data set [2] came to 410 nM; in data set [3] it was 170 nM.

For `O=C(Nc1cc(Cl)cc(Cl)c1)c1ccccc1O`, the Activity result in data set [1] is “Non-toxic”. In addition, the figures for the IC50 in data set [2] and in data set [3] were 13 nM and above 10000 nM, respectively.

As for `O=C(Nc1ccccn1)c1ccccc1O`, the Activity entry in data set [1] is reported as “Non-toxic”. The IC50 in data set [2] and in data set [3] was above 10000 nM throughout.

Take `O=C(Nc1cc(Cl)cc(Cl)c1)c1ccccc1NS(=O)(=O)c1ccc(Cl)c([N+](=O)[O-])c1`: the Activity result in data set [1] is “Non-toxic”. The IC50 in data set [2] stood at 240 nM; in data set [3], 220 nM.

For `O=C(Nc1cc(Cl)c(Cl)cc1Cl)c1cc(Br)ccc1O`, in data set [1], the Activity result is given as “Non-toxic”. The half-inhibitory concentration (IC50) came out at 74 nM in data set [2] and 640 nM in data set [3].

On to `O=C(Nc1cc(Cl)cc(Cl)c1)c1ccc([N+](=O)[O-])cc1O`, for which the Activity entry in data set [1] was “Non-toxic”. For the same compound, the half-inhibitory concentration (IC50) in data set [2] worked out at 320 nM; in data set [3], 250 nM.

In the case of `O=C(Nc1ccc(O)cc1)c1ccccc1O` [OSALMID], in data set [1], the Activity entry is given as “Non-toxic”. The IC50 in data set [2] and in data set [3] was above 10000 nM throughout.

As for `O=C(Nc1cc(Cl)cc(Cl)c1)c1ccccc1OCc1ccccc1`, the Activity entry in data set [1] is reported as “Non-toxic”. Moreover, the IC50 in data set [2] and in data set [3] was above 10000 nM throughout. Also, in data set [4], the result was inactive.

In the case of `O=C(Nc1cc(C(F)(F)F)ccc1Cl)c1ccccc1O`, in data set [1], the Activity entry was “Non-toxic”. Further, the figures for the IC50 in data set [2] and in data set [3] were 200 nM and 1800 nM, respectively.

In the case of `O=C(Nc1cc(Cl)cc(Cl)c1)c1cc(Br)ccc1O`, the Activity entry in data set [1] is given as “Non-toxic”. The IC50 came out at 13 nM in data set [2] and 300 nM in data set [3].

With `O=c1oc2cc(Cl)ccc2c(=O)n1-c1cc(C(F)(F)F)cc(C(F)(F)F)c1`, the Activity result in data set [1] is given as “Non-toxic”. For the same compound, the IC50 was found to be 280 nM in data set [2] and 350 nM in data set [3].

On to `CN(C(=O)c1ccccc1O)c1cc(Cl)cc(Cl)c1`, for which the Activity result in data set [1] is on record as “Non-toxic”. Moreover, the IC50 in data set [2] and in data set [3] was above 10000 nM throughout.

Regarding `Oc1ccc(Br)cc1CNc1cc(Cl)cc(Cl)c1`, in data set [1], the Activity result was “Non-toxic”. Besides, the results for the IC50 in data set [2] and in data set [3] were 2700 nM and 1700 nM, respectively.

On to `Cc1cc(C)cc(NC(=O)c2ccccc2O)c1`, for which the Activity result in data set [1] is listed as “Non-toxic”. The concentration for half-maximal inhibition (IC50) in data set [2] and in data set [3] was above 10000 nM in each case.

`O=C(Nc1cc(C(F)(F)F)cc(C(F)(F)F)c1)c1ccccc1O`: the Activity result in data set [1] was “Non-toxic”. In addition, the IC50 in data set [2] amounted to 120 nM; in data set [3], 740 nM.
